Results from ChEMBL document CHEMBL3351413, “Development of quinone analogues as dynamin GTPase inhibitors” (Eur J Med Chem, 2014).
pIC50: −log10 of the molar value. Active and inactive are the calls of the source. No cut-off for these calls is given here.

system: not listed separately; assay: Competitive inhibition of phosphatidylserine-stimulated GTPase activity of sheep brain Dynamin 1 expressed in Sf21 cells by Lineweaver-Burk plot method in presence of Mg2+ and GTP; conditions: Ovis aries

| Structure (SMILES) | inhibition |
| --- | --- |
| O=C1C=C(Nc2ccc(CO)cc2)C(=O)C=C1Nc1ccc(CO)cc1 | Active |

target: T1, Dynamin-2 (Rattus norvegicus) (UniProt P39052); assay: Inhibition of phosphatidylserine-stimulated GTPase activity of recombinant rat Dynamin 2 expressed in Sf21 cells assessed as inhibition of orthophosphate release from GTP up to 300 uM by malachite green method; conditions: not given
T1 sequence (whole entry): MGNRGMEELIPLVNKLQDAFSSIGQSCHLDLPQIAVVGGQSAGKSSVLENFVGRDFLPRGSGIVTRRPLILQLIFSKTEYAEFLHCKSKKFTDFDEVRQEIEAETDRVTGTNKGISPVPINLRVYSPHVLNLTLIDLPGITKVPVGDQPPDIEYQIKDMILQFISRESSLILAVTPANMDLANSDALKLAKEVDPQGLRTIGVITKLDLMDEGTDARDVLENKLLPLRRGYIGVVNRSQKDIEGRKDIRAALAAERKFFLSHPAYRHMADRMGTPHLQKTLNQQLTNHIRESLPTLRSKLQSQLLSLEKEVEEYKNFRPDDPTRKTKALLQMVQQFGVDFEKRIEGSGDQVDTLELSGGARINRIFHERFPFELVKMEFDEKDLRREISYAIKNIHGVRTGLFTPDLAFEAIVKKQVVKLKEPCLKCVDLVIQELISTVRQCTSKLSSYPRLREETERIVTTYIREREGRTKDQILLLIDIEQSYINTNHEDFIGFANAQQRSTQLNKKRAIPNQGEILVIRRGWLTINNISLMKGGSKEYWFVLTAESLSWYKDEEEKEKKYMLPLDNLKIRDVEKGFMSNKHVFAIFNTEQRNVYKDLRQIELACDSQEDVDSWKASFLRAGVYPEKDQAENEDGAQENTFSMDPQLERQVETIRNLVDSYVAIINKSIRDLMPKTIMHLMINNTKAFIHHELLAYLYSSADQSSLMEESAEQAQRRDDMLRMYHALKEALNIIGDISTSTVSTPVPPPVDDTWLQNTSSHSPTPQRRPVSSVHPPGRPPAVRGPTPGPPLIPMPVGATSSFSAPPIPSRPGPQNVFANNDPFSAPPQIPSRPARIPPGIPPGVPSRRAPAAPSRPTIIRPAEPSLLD
Summary of the method: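 His-6-tagged rat dynII from pIEx-6-transfected Sf21 cells (polyethylenimine, DNA:PEI 1:5, 48 h), purified on GST-Amph2-SH3-sepharose. Enzyme at 50 nM final was stimulated with phosphatidylserine liposomes for 90 min. GTP-derived Pi release was read colorimetrically with Malachite Green. Final DMSO was at most 3.3%.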

| Structure (SMILES) | inhibition |
| --- | --- |
| O=C1C=C(NCc2ccccc2)C(=O)C=C1NCc1ccccc1 | inactive |

system: not listed separately; assay: Inhibition of phosphatidylserine-stimulated GTPase activity of sheep brain Dynamin 1 expressed in Sf21 cells assessed as inhibition of orthophosphate release from GTP by malachite green method; parameters: species or system Ovis aries; conditions: not given
Summary of the method: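 DynI at 50 nM, stimulated with phosphatidylserine liposomes for 30 min. Pi release from GTP detected colorimetrically by malachite green. Compounds diluted from DMSO stocks, final DMSO at most 3.3%.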

| pIC50 | Structure (SMILES) |
| --- | --- |
| 4.30 | O=C1C=C(Nc2ccccc2C(=O)O)C(=O)C=C1Nc1ccccc1C(=O)O |
| 4.95 | O=C1C=C(Nc2ccc(O)cc2)C(=O)C=C1Nc1ccc(O)cc1 |
| 3.41 | O=C1C=C(Nc2ccccc2Br)C(=O)C=C1Nc1ccccc1Br |
| 3.95 | O=C1C=C(NCc2ccc(O)cc2)C(=O)C=C1NCc1ccc(O)cc1 |
| 4.60 | O=C1C=C(Nc2cccc(C(=O)O)c2)C(=O)C=C1Nc1cccc(C(=O)O)c1 |
| < 3.52 | O=C1C=C(Nc2ccccc2CO)C(=O)C=C1Nc1ccccc1CO |
| 4.65 | O=C1C=C(Nc2ccc(O)cc2)C(=O)c2ccccc21 |
| 3.94 | O=C1C=C(NCCO)C(=O)C=C1NCCO |
| < 3.52 | CN(C)CCNC1=CC(=O)C(NCCN(C)C)=CC1=O |
| 4.24 | O=C1C=C(NCCCBr)C(=O)C=C1NCCCBr |
| 4.53 | O=C1C=C(Nc2ccc(CO)cc2)C(=O)c2ccccc21 |
| 3.77 | COc1ccc(CNC2=CC(=O)C(NCc3ccc(OC)cc3)=CC2=O)cc1 |
| < 3.52 | CCCCCCNC1=CC(=O)C(NCCCCCC)=CC1=O |
| 4.97 | O=C1C=C(Nc2ccc(C(=O)O)cc2)C(=O)C=C1Nc1ccc(C(=O)O)cc1 |
| 3.82 | O=C1C=C(NCc2ccc(O)cc2)C(=O)c2ccccc21 |
| < 3.52 | COc1cccc(NC2=CC(=O)C(Nc3cccc(OC)c3)=CC2=O)c1 |
| 3.96 | O=C1C=C(Nc2cccc(O)c2)C(=O)c2ccccc21 |
| 4.54 | O=C1C=C(NCc2ccc(C(=O)O)cc2)C(=O)C=C1NCc1ccc(C(=O)O)cc1 |
| 3.50 | O=C(O)c1ccccc1NC1=CC(=O)c2ccccc2C1=O |
| < 3.52 | COc1ccc(NC2=CC(=O)C(Nc3ccc(OC)cc3)=CC2=O)cc1 |
| 4.52 | O=C1C=C(Nc2cccc(CO)c2)C(=O)c2ccccc21 |

| Structure (SMILES) | pIC50 |
| --- | --- |
| O=C1C=C(Nc2cccc(O)c2)C(=O)C=C1Nc1cccc(O)c1 | 4.24 |
| O=C1C=C(NCc2ccccc2)C(=O)C=C1NCc1ccccc1 | 3.56 |
| O=C1C=C(Nc2ccc(CO)cc2)C(=O)C=C1Nc1ccc(CO)cc1 | 4.67 |

target: T2, Dynamin-2 (Rattus norvegicus, UniProt P39052); assay: Inhibition of phosphatidylserine-stimulated GTPase activity of recombinant rat Dynamin 2 expressed in Sf21 cells assessed as inhibition of orthophosphate release from GTP by malachite green method; conditions: not given
T2 sequence (P39052 whole entry): T1 sequence (whole entry)
Summary of the method: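 His-6-tagged rat dynII expressed in Sf21 cells after polyethylenimine transfection (48 h), purified on GST-Amph2-SH3-sepharose. Enzyme at 50 nM, stimulated with phosphatidylserine liposomes for 90 min. Pi release from GTP read colorimetrically with malachite green. Final DMSO at most 3.3%.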

| pIC50 | Structure (SMILES) |
| --- | --- |
| 4.63 | O=C1C=C(Nc2ccc(O)cc2)C(=O)C=C1Nc1ccc(O)cc1 |
| 4.83 | O=C1C=C(Nc2cccc(C(=O)O)c2)C(=O)C=C1Nc1cccc(C(=O)O)c1 |
| 5.04 | O=C1C=C(Nc2ccc(C(=O)O)cc2)C(=O)C=C1Nc1ccc(C(=O)O)cc1 |

| Structure (SMILES) | pIC50 |
| --- | --- |
| O=C1C=C(Nc2cccc(O)c2)C(=O)C=C1Nc1cccc(O)c1 | 4.36 |

target: T3, Dynamin-1 (Homo sapiens) (UniProt Q05193); assay: Inhibition of Dynamin 1 in serum-starved human U2OS cells assessed as inhibition of clathrin-mediated Alexa-495-cojugated transferrin uptake pretreated up to 300 uM for 30 mins by high-content imaging method; type: cell-based; conditions: not given
T3 sequence (whole entry): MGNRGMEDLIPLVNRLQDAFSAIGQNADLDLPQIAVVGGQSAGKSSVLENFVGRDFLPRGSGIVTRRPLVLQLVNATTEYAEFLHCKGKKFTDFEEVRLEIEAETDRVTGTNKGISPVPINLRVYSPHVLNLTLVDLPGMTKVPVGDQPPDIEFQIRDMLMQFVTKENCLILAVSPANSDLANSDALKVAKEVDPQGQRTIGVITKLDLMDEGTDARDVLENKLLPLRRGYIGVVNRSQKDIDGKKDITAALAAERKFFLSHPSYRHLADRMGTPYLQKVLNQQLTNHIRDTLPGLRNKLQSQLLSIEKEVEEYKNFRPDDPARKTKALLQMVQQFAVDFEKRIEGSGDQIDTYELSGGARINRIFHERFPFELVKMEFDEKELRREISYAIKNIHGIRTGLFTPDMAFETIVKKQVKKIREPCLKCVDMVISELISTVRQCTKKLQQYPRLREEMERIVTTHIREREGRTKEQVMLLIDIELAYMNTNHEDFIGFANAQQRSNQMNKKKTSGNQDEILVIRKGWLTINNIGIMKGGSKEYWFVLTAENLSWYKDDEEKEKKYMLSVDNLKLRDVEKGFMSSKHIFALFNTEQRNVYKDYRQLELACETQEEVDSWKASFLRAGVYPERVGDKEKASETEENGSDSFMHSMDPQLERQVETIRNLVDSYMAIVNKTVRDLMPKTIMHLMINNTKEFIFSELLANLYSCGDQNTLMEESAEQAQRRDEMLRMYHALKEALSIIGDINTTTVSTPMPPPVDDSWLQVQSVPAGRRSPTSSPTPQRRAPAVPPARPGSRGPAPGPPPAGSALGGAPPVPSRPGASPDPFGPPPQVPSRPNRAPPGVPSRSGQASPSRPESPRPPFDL
Summary of the method: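 U2OS cells plated on fibronectin-coated glass to 70–80% confluency and serum-starved overnight (16 h). Pretreated with compound or 1% DMSO vehicle for 30 min, then given fluorescent transferrin for 8 min at 37 °C.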

| Structure (SMILES) | inhibition |
| --- | --- |
| O=C1C=C(Nc2cccc(O)c2)C(=O)C=C1Nc1cccc(O)c1 | inactive |

system: not listed separately; assay: Inhibition of phosphatidylserine-stimulated GTPase activity of sheep brain Dynamin 1 expressed in Sf21 cells assessed as inhibition of orthophosphate release from GTP up to 300 uM by malachite green method; conditions: Ovis aries
Summary of the method: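 DynI at 50 nM final was stimulated with phosphatidylserine liposomes for 30 min. Orthophosphate released from GTP was detected colorimetrically by Malachite Green. Compounds came from 30 mM DMSO stocks diluted in 50% DMSO/20 mM Tris-HCl pH 7.4; final DMSO was at most 3.3%.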

| Structure (SMILES) | inhibition |
| --- | --- |
| O=C1C=C(NCc2ccccc2)C(=O)c2ccccc21 | inactive |
| O=C1C=C(NCc2cccnc2)C(=O)C=C1NCc1cccnc1 | inactive |
| COCCCNC1=CC(=O)C(NCCCOC)=CC1=O | inactive |
| COc1ccc(CNC2=CC(=O)c3ccccc3C2=O)cc1 | inactive |
| Cc1ccc(CNC2=CC(=O)C(NCc3ccc(C)cc3)=CC2=O)cc1 | inactive |
| O=C(O)c1ccc(NC2=CC(=O)c3ccccc3C2=O)cc1 | inactive |
| O=C1C=C(Nc2ccccc2)C(=O)C=C1Nc1ccccc1 | inactive |
| O=C(O)c1cccc(NC2=CC(=O)c3ccccc3C2=O)c1 | inactive |
| O=C1C=C(NCCO)C(=O)c2ccccc21 | inactive |
| COCCNC1=CC(=O)C(NCCOC)=CC1=O | inactive |
| CSCCNC1=CC(=O)C(NCCSC)=CC1=O | inactive |
| Cc1ccccc1NC1=CC(=O)C(Nc2ccccc2C)=CC1=O | inactive |
| O=C1C=C(NCCCO)C(=O)c2ccccc21 | inactive |
| COc1ccccc1NC1=CC(=O)C(Nc2ccccc2OC)=CC1=O | inactive |
| O=C1C=C(NCCCO)C(=O)C=C1NCCCO | inactive |
| O=C1C=C(Nc2ccccc2)C(=O)c2ccccc21 | inactive |
| CCNC1=CC(=O)C(NCC)=CC1=O | inactive |
| O=C1C=C(NCc2ccc(Cl)cc2)C(=O)C=C1NCc1ccc(Cl)cc1 | inactive |
| CCCCNC1=CC(=O)C(NCCCC)=CC1=O | inactive |
| O=C1C=C(Nc2cccc(CO)c2)C(=O)C=C1Nc1cccc(CO)c1 | inactive |
| O=C1C=C(NCCCCl)C(=O)C=C1NCCCCl | inactive |
| CCCCCNC1=CC(=O)C(NCCCCC)=CC1=O | inactive |
| O=C1C=C(NCc2ccc(Br)cc2)C(=O)C=C1NCc1ccc(Br)cc1 | inactive |
| O=C1C=C(NCc2ccc(F)cc2)C(=O)C=C1NCc1ccc(F)cc1 | inactive |
| O=C1C=C(NCCc2ccccc2)C(=O)C=C1NCCc1ccccc1 | inactive |
| CCCNC1=CC(=O)C(NCCC)=CC1=O | inactive |
| O=C1C=C(NCCCCO)C(=O)C=C1NCCCCO | inactive |
| C=CCNC1=CC(=O)C(NCC=C)=CC1=O | inactive |
| O=C1C=C(NCc2ccccc2)C(=O)C=C1NCc1ccccc1 | inactive |
| CC(C)CCNC1=CC(=O)C(NCCC(C)C)=CC1=O | inactive |
